Test results published in ChEMBL document CHEMBL4321880 (J Med Chem, 2020).

Columns and labels:
ASPC1 [1] = experiment: Cytotoxicity against lentiviral pLVX-TRE3G-ZsGreen1-CYP3A5 transduced wild type human AsPC1 cells overexpressing CYP3A5 assessed as cell growth; type: ADME, cell-based
In short: (§1)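 Cells seeded at 10,000/well. Dox-inducible lines were induced with 100 ng/mL doxycycline, then treated 24 h later with compound at 16 two-fold dilutions (0.0003–10 μM) plus 5 μM midazolam, in 0.66% DMSO final, for 24 h. Phase-contrast confluence imaging followed. Values were normalized to six 0.66% DMSO replicates and fitted with a three-parameter log(inhibitor) vs response curve.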

Cytochrome P450 2D6 = Cytochrome P450 2D6 (Homo sapiens, UniProt P10635); experiment: Inhibition of CYP2D6 in human liver microsomes at 1.85 uM using dextromethorphan as substrate incubated for 10 mins in presence of NADPH by LC-MS/MS analysis; type: ADME
In short: (§2)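 Pooled human liver microsomes with 2 mM NADPH in 100 mM KPO4 pH 7.4, 5 mM MgCl2, 37 °C, technical triplicate, final DMSO 0.2%. Probe (substrate, level, protein, time): 1A2 tacrine 5 μM, 0.2 mg/mL, 10 min; 2B6 bupropion 100 μM, 0.25 mg/mL, 10 min; 2C8 amodiaquine 5 μM, 0.25 mg/mL, 10 min; 2C9 tolbutamide 100 μM, 0.5 mg/mL, 15 min; 2C19 mephenytoin 100 μM, 0.25 mg/mL, 60 min; 2D6 dextromethorphan 5 μM, 0.5 mg/mL, 10 min; 3A4 midazolam 2.5 μM or testosterone 50 μM, 0.25 mg/mL, 10 min. Methanol quench, metabolites measured by LC-MS/MS.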

Cytochrome P450 3A4 [2] = target: T1, Cytochrome P450 3A4 (Homo sapiens, UniProt P08684); experiment: Inhibition of CYP3A4 in human liver microsomes assessed as formation of 6-beta-hydroxytestosterone at 1.85 uM using testosterone as substrate incubated for 10 mins in presence of NADPH by LC-MS/MS analysis; type: ADME; in short: as §2
Cytochrome P450 3A4 [3] = target: T1, Cytochrome P450 3A4; experiment: Induction of CYP3A4 in CRISPR/Cas9-mediated CYP3A5 knock-out and doxycycline-induced CYP3A4 overexpressing human AsPC1 cells assessed as increase in 1-hydroxymidazolam formation using midazolam as substrate pretreated with doxycycline for 24 hrs followed by incubation with compound at higher concentrations for 24 hrs by LC-MS/MS analysis; type: ADME, cell-based; details: aspc1, 24 h
In short: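 AsPC-1 CYP3A5−/− cells with Dox-inducible CYP3A4, 10,000 cells/well, induced with 100 ng/mL doxycycline. 24 h later given compound (16-point 1:2 series, 0.0003–10 μM) plus 5 μM midazolam, final DMSO 0.66%, for 24 h. Quenched with acetonitrile containing warfarin internal standard. 1-Hydroxymidazolam measured by LC-MS/MS and normalized to DMSO control (100%).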

ASPC1 [4] = experiment: Cytotoxicity against wild type human AsPC1 cells assessed as cell growth; type: cell-based; in short: as §1
Cytochrome P450 3A5 = Cytochrome P450 3A5 (Homo sapiens, UniProt P20815); experiment: Binding affinity to heme in His-tagged CYP3A5 (unknown origin) expressed in Escherichia coli DH5alpha assessed as formation of five-coordinate ferric heme iron by measuring type 1 Soret shift from 417 nm (low spin) to 395 nm (high spin) by UV-vis spectrophotometric titration analysis
In short: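 Purified recombinant His-tagged CYP3A5 titrated with successive ligand additions until heme absorbance stopped changing. The ligand-free spectrum was subtracted to give difference spectra. Peak-minus-trough values were plotted against ligand concentration and fitted to a binding equation for Kd. Wavelength pairs: ΔA 386–418 nm for the type I shift; ΔA 432–410 nm for the type II shift.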

ASPC1 [5] = experiment: Increase in CYP3A4 expression in CRISPR/Cas9-mediated CYP3A5 knock-out and doxycycline-induced CYP3A4 overexpressing human AsPC1 cells at 1 uM after 24 hrs by Western blot analysis; type: ADME, cell-based; details: aspc1, 24 h
In short: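 Overexpression was induced with 100 ng/mL doxycycline. […] Blots were probed with anti-CYP3A4 K03 (also detects CYP3A5) and β-actin, with infrared dye secondaries. Bands were normalized to actin across triplicate gels, with DMSO set as 1.0.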

ASPC1 [6] = experiment: Cytotoxicity against CRISPR/Cas9-mediated CYP3A5 knock-out and doxycycline-induced CYP3A4 overexpressing human AsPC1 cells assessed as cell growth; type: ADME, cell-based; in short: as §1
Cytochrome P450 3A4 [7] = target: T1, Cytochrome P450 3A4; experiment: Binding affinity to His-tagged CYP3A4 (unknown origin) expressed in Escherichia coli DH5alpha assessed as type 1 spectral shift to substrate-bound form by UV-vis spectrophotometric titration analysis; type: ADME
In short: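 Recombinant His-tagged enzyme expressed in E. coli with groESL chaperones, purified by Ni-NTA, CM-sepharose and S-200 gel filtration (Rz ≥1.3). Ligand added stepwise until heme absorbance stopped changing. Difference spectra taken against the ligand-free spectrum. Peak-minus-trough ΔAbs (388–418 nm) plotted against ligand concentration and fitted with equation 2 for Kd.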

Cytochrome P450 2C19 = Cytochrome P450 2C19 (Homo sapiens, UniProt P33261); experiment: Inhibition of CYP2C19 in human liver microsomes assessed as formation of 4-hydroxymephenytoin at 1.85 uM using mephenytoin as substrate incubated for 60 mins in presence of NADPH by LC-MS/MS analysis; type: ADME; details: 1 h; in short: as §2
Cytochrome P450 1A2 = target: T2, Cytochrome P450 1A2 (Homo sapiens, UniProt P05177); experiment: Inhibition of CYP1A2 in human liver microsomes assessed as formation of hydroxytacrine at 1.85 uM using tacrine as substrate incubated for 10 mins in presence of NADPH by LC-MS/MS analysis; type: ADME; in short: as §2
T2 sequence (P05177 whole entry): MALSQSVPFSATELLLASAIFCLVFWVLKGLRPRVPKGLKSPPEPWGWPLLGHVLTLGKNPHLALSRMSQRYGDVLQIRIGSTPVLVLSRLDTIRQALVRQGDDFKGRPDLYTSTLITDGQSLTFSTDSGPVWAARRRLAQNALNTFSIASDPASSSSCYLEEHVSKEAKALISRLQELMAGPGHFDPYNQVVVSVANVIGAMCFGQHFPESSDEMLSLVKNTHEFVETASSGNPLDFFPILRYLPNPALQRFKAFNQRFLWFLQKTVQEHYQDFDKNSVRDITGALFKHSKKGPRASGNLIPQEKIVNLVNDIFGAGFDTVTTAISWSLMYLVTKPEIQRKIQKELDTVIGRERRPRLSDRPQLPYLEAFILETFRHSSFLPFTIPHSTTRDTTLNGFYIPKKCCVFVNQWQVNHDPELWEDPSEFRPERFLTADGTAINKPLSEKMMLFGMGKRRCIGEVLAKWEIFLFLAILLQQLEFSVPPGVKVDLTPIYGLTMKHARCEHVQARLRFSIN

Cytochrome P450 3A4 [8] = target: T1, Cytochrome P450 3A4; experiment: Inhibition of human recombinant CYP3A4 expressed in supersomes assessed as decrease in formation of D-luciferin at 1.89 uM using luciferin-IPA as substrate incubated for 10 mins in presence of NADPH by P450-Glo luminescence assay relative to control; type: ADME; details: recombinant enzyme
In short: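 P450-Glo assay with supersomes containing POR, cytochrome b5 and recombinant human CYP3A4, 0.1 pmol enzyme. Run in 100 mM KPO4 pH 7.4 with 3 μM Luciferin-IPA, started with NADPH, 10 min at 37 °C. Detection reagent added for 20 min at room temperature, then luminescence read. Final DMSO 0.1%.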

ASPC1 [9] = experiment: Cytotoxicity against CRISPR/Cas9-mediated CYP3A5 knock-out human AsPC1 cells assessed as cell growth; type: ADME, cell-based; in short: as §1
ASPC1 [10] = experiment: Cytotoxicity against CRISPR/Cas9-mediated CYP3A5 knock-out and lentiviral pLVX-TRE3G-ZsGreen1-CYP3A5 transduced human AsPC1 cells overexpressing CYP3A5 assessed as cell growth; type: ADME, cell-based; in short: as §1

T1 sequence (P08684 whole entry): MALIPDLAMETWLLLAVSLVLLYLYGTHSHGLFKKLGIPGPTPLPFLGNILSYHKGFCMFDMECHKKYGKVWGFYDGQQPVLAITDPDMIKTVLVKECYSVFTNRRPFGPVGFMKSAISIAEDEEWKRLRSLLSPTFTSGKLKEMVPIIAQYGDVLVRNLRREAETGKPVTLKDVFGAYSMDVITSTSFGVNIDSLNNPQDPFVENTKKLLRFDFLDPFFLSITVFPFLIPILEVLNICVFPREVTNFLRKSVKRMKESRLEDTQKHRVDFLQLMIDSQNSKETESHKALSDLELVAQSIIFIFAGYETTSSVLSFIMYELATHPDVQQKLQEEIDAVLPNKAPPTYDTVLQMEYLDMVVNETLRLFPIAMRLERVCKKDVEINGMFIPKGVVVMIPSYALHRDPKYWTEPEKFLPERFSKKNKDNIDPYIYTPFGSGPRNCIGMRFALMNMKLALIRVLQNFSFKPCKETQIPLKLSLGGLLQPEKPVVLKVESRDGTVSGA
Cytochrome P450 2D6, sequence (P10635 whole entry): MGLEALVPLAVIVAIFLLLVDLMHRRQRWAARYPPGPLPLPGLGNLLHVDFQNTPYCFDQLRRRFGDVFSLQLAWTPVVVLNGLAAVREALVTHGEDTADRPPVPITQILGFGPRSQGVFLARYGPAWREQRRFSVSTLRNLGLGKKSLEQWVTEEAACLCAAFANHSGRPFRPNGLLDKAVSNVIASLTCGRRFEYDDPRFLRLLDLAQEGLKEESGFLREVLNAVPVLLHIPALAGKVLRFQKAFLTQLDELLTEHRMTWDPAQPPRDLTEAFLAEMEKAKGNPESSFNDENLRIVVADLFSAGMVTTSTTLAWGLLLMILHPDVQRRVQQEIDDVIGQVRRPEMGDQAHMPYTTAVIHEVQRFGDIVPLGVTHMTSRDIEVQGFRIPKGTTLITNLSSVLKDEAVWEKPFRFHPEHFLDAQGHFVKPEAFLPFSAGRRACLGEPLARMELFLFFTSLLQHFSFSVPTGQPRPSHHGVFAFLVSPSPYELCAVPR
Cytochrome P450 2C19, sequence (P33261 whole entry): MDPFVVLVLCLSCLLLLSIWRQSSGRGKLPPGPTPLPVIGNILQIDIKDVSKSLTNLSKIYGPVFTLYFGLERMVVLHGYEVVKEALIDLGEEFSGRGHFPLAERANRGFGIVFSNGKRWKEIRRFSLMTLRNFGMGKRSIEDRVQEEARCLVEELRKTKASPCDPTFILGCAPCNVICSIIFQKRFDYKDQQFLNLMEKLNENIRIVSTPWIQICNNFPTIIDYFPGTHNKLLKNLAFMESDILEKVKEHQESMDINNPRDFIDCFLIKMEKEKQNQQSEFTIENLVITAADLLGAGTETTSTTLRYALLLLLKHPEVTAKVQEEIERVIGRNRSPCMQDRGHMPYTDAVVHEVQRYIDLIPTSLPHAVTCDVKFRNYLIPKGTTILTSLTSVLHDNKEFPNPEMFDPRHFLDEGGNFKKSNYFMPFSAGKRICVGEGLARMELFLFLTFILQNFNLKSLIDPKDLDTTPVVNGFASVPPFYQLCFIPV
Cytochrome P450 3A5, sequence (P20815 whole entry): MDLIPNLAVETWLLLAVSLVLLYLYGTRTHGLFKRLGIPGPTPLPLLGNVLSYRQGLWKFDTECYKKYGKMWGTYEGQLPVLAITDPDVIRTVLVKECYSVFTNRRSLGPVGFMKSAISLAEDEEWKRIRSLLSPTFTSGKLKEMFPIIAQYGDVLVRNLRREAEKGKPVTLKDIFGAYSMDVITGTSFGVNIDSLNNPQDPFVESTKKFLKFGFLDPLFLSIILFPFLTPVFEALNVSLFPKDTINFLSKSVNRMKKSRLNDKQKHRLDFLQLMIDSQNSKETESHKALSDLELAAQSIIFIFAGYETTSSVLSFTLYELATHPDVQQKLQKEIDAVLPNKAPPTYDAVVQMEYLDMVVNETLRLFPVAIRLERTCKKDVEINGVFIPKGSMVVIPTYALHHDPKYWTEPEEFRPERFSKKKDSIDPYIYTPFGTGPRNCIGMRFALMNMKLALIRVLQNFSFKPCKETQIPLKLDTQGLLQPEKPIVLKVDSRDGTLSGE

For `CCC(=O)O[C@]1(C(=O)CCl)[C@@H](C)C[C@H]2[C@@H]3CCC4=CC(=O)C=C[C@]4(C)[C@@]3(F)[C@@H](O)C[C@@]21C` [CLOBETASOL PROPIONATE], the Activity (ASPC1 [1]) was “Non-Toxic”, the “inhibition (INH)” value (Cytochrome P450 2D6) was “Not Active” and the “inhibition (INH)” value (Cytochrome P450 3A4 [2]) was “Not Active”. For the same molecule, the Activity (Cytochrome P450 3A4 [3]) was “Active”, the Activity (ASPC1 [4]) was “Non-Toxic” and the Activity (Cytochrome P450 3A5) was “Active”. The Activity (ASPC1 [5]) was “Not Active”, the Activity (ASPC1 [6]) was “Non-Toxic” and the Activity (Cytochrome P450 3A4 [7]) was “Active”. The “inhibition (INH)” value (Cytochrome P450 2C19) was “Not Active”, the “inhibition (INH)” value (Cytochrome P450 1A2) was “Not Active” and the “inhibition (INH)” value (Cytochrome P450 3A4 [8]) was “Not Active”. For the same molecule, the Activity (ASPC1 [9]) was “Non-Toxic” and the Activity (ASPC1 [10]) was “Non-Toxic”.
